Test [1] addresses Glutamate NMDA receptor; Grin1/Grin2a (Rattus norvegicus, UniProt P35439+Q00959). In words: Agonist activity at rat GluN1/GluN2A NMDA receptor expressed in Xenopus oocytes measured after 4 days in presence of L-glutamte by two-electrode voltage-clamp recording assay. It is filed as cell-based, Oocyte. Put shortly: (§1)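 Rat GluN1 plus GluN2A or GluN2B cRNA (1:2) in Xenopus oocytes. TEVC at −40 mV, room temperature, 2–4 days post-injection. Bath: 90 mM NaCl, 1 mM KCl, 10 mM HEPES, 0.5 mM BaCl2, 0.01 mM EDTA, pH 7.4. Oocytes were BAPTA-injected before recording. Agonist applied with 300 μM L-Glu throughout. NR means <5% response at the stated concentration. 3–14 oocytes.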

Test [2] has as its target Glutamate NMDA receptor; Grin1/Grin2b (Rattus norvegicus, UniProt P35439+Q00960). Description: Agonist activity at rat GluN1/GluN2B NMDA receptor expressed in Xenopus oocytes measured after 4 days in presence of L-glutamte by two-electrode voltage-clamp recording assay. The test is classed as cell-based, Oocyte. Put shortly:
as §1

Test [3] concerns the target Glutamate NMDA receptor; Grin1/Grin2c (Rattus norvegicus, UniProt P35439+Q00961). In words: Agonist activity at rat GluN1/GluN2C NMDA receptor expressed in Xenopus oocytes measured after 4 days in presence of L-glutamte by two-electrode voltage-clamp recording assay. The test is classed as cell-based, Oocyte. In short, it runs like this: (§2)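 Xenopus oocytes were injected with rat GluN1 and GluN2C or GluN2D cRNA (1:2) and recorded by TEVC 2–4 days later at −40 mV, room temperature, pH 7.4 HEPES/NaCl/BaCl2 saline. Concentration-response with 300 μM L-Glu present. NR means <5% response at the concentration given. DMSO ≤0.5%. 3–14 oocytes.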

Test [4] addresses Ionotropic glutamate receptor NMDA 1/2D (Rattus norvegicus, UniProt P35439+Q62645). Description: Agonist activity at rat GluN1/GluN2D NMDA receptor expressed in Xenopus oocytes measured after 4 days in presence of L-glutamte by two-electrode voltage-clamp recording assay. It is filed as cell-based, Oocyte. Put shortly: as §2
For test [5], the system named is Oocyte. In words: Agonist activity at recombinant GluN1a/GluN2B NMDA receptor (unknown origin) expressed in Xenopus oocytes assessed as inhibition of glycine-induced activation of current measured at 10 uM after 4 days in presence of L-glutamte by two-electrode voltage-clamp recording assay. The test is classed as cell-based. Conditions: Homo sapiens, filed as agonist, time 4.0 day. Put shortly: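 Oocytes expressing GluN1/2B were BAPTA-injected and held under two-electrode voltage clamp in continuous 300 μM L-Glu. […] Values are mean ± SEM from 12 oocytes.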

Test [6] can be described thus: Binding affinity at recombinant GluN1a/GluN2B NMDA receptor (unknown origin) expressed in Xenopus oocytes measured after 4 days in presence of L-glutamte by two-electrode voltage-clamp recording assay. The test is classed as cell-based, Homo sapiens. Conditions: oocyte.
Test [7] deals with Oocyte. In words: Agonist activity at mutant GluN1 F484A/T518 mutant//GluN3A NMDA receptor (unknown origin) expressed in Xenopus oocytes measured after 4 days in presence of glycine by two-electrode voltage-clamp recording assay. The test is classed as cell-based. As to conditions: Homo sapiens, time 4.0 day.
Test [8] has as its system Oocyte. In words: Agonist activity at mutant GluN1 F484A/T518 mutant//GluN3B NMDA receptor (unknown origin) expressed in Xenopus oocytes measured after 4 days in presence of glycine by two-electrode voltage-clamp recording assay. The test is classed as cell-based. Conditions: Homo sapiens, time 4.0 day.
Test [9] in a line: Agonist activity at GluN1/GluN2A V783F mutant NMDA receptor (unknown origin) expressed in Xenopus oocytes measured after 4 days in presence of glycine by two-electrode voltage-clamp recording assay. It is filed as cell-based. As to conditions: Homo sapiens, Oocyte, 96 h. In short, it runs like this:
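Rat GluN1 and GluN2A cRNA (1:2) injected into Xenopus oocytes, which received 50 nL of 50 mM BAPTA 10–30 min before recording. TEVC done 2–4 days after injection at room temperature, −40 mV, in 90 mM NaCl, 1 mM KCl, 10 mM HEPES, 0.5 mM BaCl2, 0.01 mM EDTA, pH 7.4. Agonist applied with 300 μM L-Glu continuously present, DMSO <0.5%.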

The subject of test [10] is Oocyte. In words: Agonist activity at wild type GluN1/GluN2A-V783L mutant NMDA receptor (unknown origin) expressed in Xenopus oocytes assessed as relative maximal efficacy measured at 10 uM after 4 days in presence of glycine by two-electrode voltage-clamp recording assay relative to glycine. It is filed as cell-based. Conditions: Homo sapiens, time 4.0 day. Put shortly:
(§3)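 Oocytes expressing GluN1 with wild-type GluN2A or with the GluN2A-V783L or V783F mutant were BAPTA-injected and recorded by TEVC in continuous 300 μM L-Glu. […] Values are mean ± SEM from 3–8 oocytes, compared with wild type by two-way ANOVA with Tukey's test.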

Test [11] deals with Oocyte. In words: Agonist activity at wild type GluN1/ GluN2A-V783F mutant NMDA receptor (unknown origin) expressed in Xenopus oocytes assessed as relative maximal efficacy measured at 10 uM after 4 days in presence of glycine by two-electrode voltage-clamp recording assay relative to glycine. It is filed as cell-based. Conditions: Homo sapiens, time 4.0 day. In short, it runs like this: as §3

A short description of test [12]: Agonist activity at wild type GluN1/GluN2A NMDA receptor (unknown origin) expressed in Xenopus oocytes measured after 4 days in presence of L-glutamate by two-electrode voltage-clamp recording assay. Conditions: Homo sapiens, Oocyte, 96 h.
The test system of test [13] is GluN1/GluN2A (Rattus norvegicus). Description: Agonist activity at wild type GluN1/GluN2A NMDA receptor (rat) expressed in Xenopus oocytes assessed as relative maximal efficacy measured at 10 uM after 4 days in presence of glycine by two-electrode voltage-clamp recording assay relative to glycine. Conditions: filed as agonist, time 4.0 day.
In test [14] the target is Glutamate NMDA receptor; Grin1/Grin2a (Rattus norvegicus) (UniProt P35439+Q00959). Description: Agonist activity at rat GluN1/GluN2A NMDA receptor expressed in Xenopus oocytes assessed as maximal relative efficacy measured after 4 days in presence of L-glutamte by two-electrode voltage-clamp recording assay relative to glycine. As to conditions: Oocyte, filed as agonist, time 4.0 day. It is filed as cell-based. Put shortly: (§4)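 Rat GluN1 plus GluN2A or GluN2B cRNA (1:2) in Xenopus oocytes. TEVC at −40 mV, room temperature, 2–4 days post-injection. Bath: 90 mM NaCl, 1 mM KCl, 10 mM HEPES, 0.5 mM BaCl2, 0.01 mM EDTA, pH 7.4. Oocytes were BAPTA-injected before recording. Agonist applied with 300 μM L-Glu throughout. […] NR means <5% response at the stated concentration. 3–14 oocytes.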

Test [15] concerns the target Glutamate NMDA receptor; Grin1/Grin2c (Rattus norvegicus) (UniProt P35439+Q00961). In words: Agonist activity at rat GluN1/GluN2C NMDA receptor expressed in Xenopus oocytes assessed as maximal relative efficacy measured after 4 days in presence of L-glutamte by two-electrode voltage-clamp recording assay relative to glycine. It is filed as cell-based. Conditions: Oocyte, filed as agonist, time 4.0 day. In short, it runs like this:
(§5)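 Xenopus oocytes were injected with rat GluN1 and GluN2C or GluN2D cRNA (1:2) and recorded by TEVC 2–4 days later at −40 mV, room temperature, pH 7.4 HEPES/NaCl/BaCl2 saline. Concentration-response with 300 μM L-Glu present. […] NR means <5% response at the concentration given. DMSO ≤0.5%. 3–14 oocytes.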

Test [16] deals with Ionotropic glutamate receptor NMDA 1/2D (Rattus norvegicus) (UniProt P35439+Q62645). Description: Agonist activity at rat GluN1/GluN2D NMDA receptor expressed in Xenopus oocytes assessed as maximal relative efficacy measured after 4 days in presence of L-glutamte by two-electrode voltage-clamp recording assay relative to glycine. The test is classed as cell-based. Conditions: Oocyte, filed as agonist, time 4.0 day. In short, it runs like this:
as §5

The target in test [17] is Glutamate NMDA receptor; Grin1/Grin2b (Rattus norvegicus) (UniProt P35439+Q00960). Description: Agonist activity at rat GluN1/GluN2B NMDA receptor expressed in Xenopus oocytes assessed as maximal relative efficacy measured after 4 days in presence of L-glutamte by two-electrode voltage-clamp recording assay relative to glycine. It is filed as cell-based. Conditions: Oocyte, filed as agonist, time 4.0 day. In short, it runs like this:
as §4

The structures appear in SMILES notation. The source made the active and inactive calls. The calls are words filed in the database; no cut-off is given here.

Take `CCc1ccccc1-c1ccc(C(=O)NC[C@@H](N)C(=O)O)o1`: the concentration giving a half-maximal response (EC50) in [1] was 0.093 µM; in test [3], 0.063 µM; in test [4] it was 0.15 µM; in test [9], 0.41 µM; in [12] it was 0.11 µM. Further, the IC50 in test [2] was found to be 10 µM. The inhibition with Oocyte [5] is 47%. For the same molecule, the Ki in [6] is 0.1 µM. Moreover, the inhibition result with Oocyte [7] and in the test with Oocyte [8] was “inactive” in each case. Besides, the Rmax with Oocyte [10] is 30%; in the test on Oocyte [11], 9%; in test [13] it was 45%.
Take `N[C@H](CO)C(=O)O`: the Rmax in test [14] amounted to 96%; in test [15] it was 111%; in test [16] it was 93%; in [17], 100%.

For the origin of these results see ChEMBL document CHEMBL5038630 (J Med Chem, 2022).
